Measured values from ChEMBL document CHEMBL1649147, “Antistaphylococcal activity of dihydrophthalazine antifolates, a family of novel antibacterial drugs” (2009).
Converted amounts (≈) assume the structure as drawn.

Key:
[1] = tested on: Staphylococcus epidermidis; test: Antibacterial activity against coagulase-negative Staphylococcus epidermidis 051 assessed as change in MIC by agar dilution method after serial passages in the absence of antibiotic relative to control; assay type: functional
Method in brief: (§1)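 After drug-selective serial passage, selected clones were passaged 10 times in antibiotic-free MHB. MICs were then redetermined, and the change is expressed as log2 dilution steps.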

[2] = tested on: Staphylococcus aureus; test: Antibacterial activity against methicillin-susceptible, vancomycin-intermediate Staphylococcus aureus 505 by broth macrodilution method; assay type: functional
[3] = tested on: Staphylococcus epidermidis; test: Antibacterial activity against methicillin-resistant coagulase-negative Staphylococcus epidermidis 197 after 50 passages by agar dilution method; assay type: functional
Method in brief: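 Daily serial passage for up to 50 days at 35°C for 24 h in 1 ml MHB. Each transfer used 10 µl from the tube nearest the MIC (1–2 dilutions below) with the same turbidity as the drug-free control. MICs were measured by agar dilution, with changes given as log2 steps.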

[4] = tested on: Staphylococcus aureus; test: Antibacterial activity against methicillin-resistant Staphylococcus aureus 507 by broth macrodilution method; assay type: functional
[5] = tested on: Staphylococcus aureus; test: Antibacterial activity against Staphylococcus aureus ATCC 29213 assessed as change in MIC by agar odilution method after serial passages in presence of antibiotic relative to control; assay type: functional, ATCC29213
Method in brief: (§2)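 Serial passage under drug. Inoculum was ~1 × 10^6 CFU/ml from overnight MHA growth, in 1 ml MHB at 35°C for 24 h. Drug ranged from 4 log2 steps above to 3 log2 steps below the MIC. […] MIC change is given as log2 steps.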

[6] = tested on: Staphylococcus aureus; test: Antibacterial activity against methicillin-resistant and vancomycin-resistant Staphylococcus aureus VRS1 by agar dilution method; assay type: functional
Method in brief: (§3)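 Agar dilution on Mueller-Hinton agar per CLSI guidelines. S. aureus ATCC 29213 and E. faecalis ATCC 29212 were run with each set, and test MICs were accepted only when the control strains fell within acceptable ranges.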

[7] = tested on: Staphylococcus epidermidis; test: Antibacterial activity against coagulase-negative Staphylococcus epidermidis 051 assessed as change in MIC by agar dilution method after serial passages in presence of antibiotic relative to control; assay type: functional; method in brief: as §2
[8] = tested on: Staphylococcus aureus; test: Antibacterial activity against methicillin-resistant Staphylococcus aureus 145 by broth macrodilution method; assay type: functional
[9] = tested on: Staphylococcus epidermidis; test: Antibacterial activity against coagulase-negative Staphylococcus epidermidis 051 after 10 passages in MBH without antibiotic by agar dilution method; assay type: functional; method in brief: as §1
[10] = tested on: Staphylococcus epidermidis; test: Antibacterial activity against coagulase-negative Staphylococcus epidermidis 225 by agar dilution method; assay type: functional
Method in brief: (§4)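 MICs by agar dilution on Mueller-Hinton agar following CLSI guidelines. S. aureus ATCC 29213 and E. faecalis ATCC 29212 were run as quality controls with each set, and test-strain MICs were kept only if control MICs fell within acceptable ranges.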

[11] = tested on: Staphylococcus aureus; test: Antibacterial activity against vancomycin-resistant Staphylococcus aureus VRS1 assessed as change in MIC by agar dilution method after serial passages in presence of antibiotic relative to control; assay type: functional
Method in brief: (§5)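 Daily serial passage for up to 50 days at 35°C for 24 h in 1 ml MHB. […] Each transfer used 10 µl from the tube nearest the MIC (1–2 dilutions below) with the same turbidity as the drug-free control. […] MICs were measured by agar dilution, with changes given as log2 steps.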

[12] = tested on: Staphylococcus epidermidis; test: Antibacterial activity against methicillin-resistant, vancomycin-intermediate coagulase-negative Staphylococcus epidermidis 225 by agar dilution method; assay type: functional; method in brief: as §3
[13] = tested on: Staphylococcus epidermidis; test: Antibacterial activity against coagulase-negative Staphylococcus epidermidis 057 assessed as change in MIC by agar dilution method after serial passages in the absence of antibiotic relative to control; assay type: functional; method in brief: as §1
[14] = tested on: Staphylococcus epidermidis; test: Antibacterial activity against methicillin-resistant coagulase-negative Staphylococcus epidermidis 197 by broth macrodilution method; assay type: functional
[15] = tested on: Staphylococcus aureus; test: Antibacterial activity against methicillin-susceptible Staphylococcus aureus ATCC 29213 after 50 passages by agar dilution method; assay type: functional; details: ATCC29213; method in brief: as §5
[16] = tested on: Staphylococcus epidermidis; test: Antibacterial activity against coagulase-negative Staphylococcus epidermidis 225 after 10 passages in MBH without antibiotic by agar dilution method; assay type: functional; method in brief: as §1
[17] = tested on: Staphylococcus aureus; test: Antibacterial activity against methicillin-resistant Staphylococcus aureus by agar dilution method; assay type: functional; method in brief: as §3
[18] = tested on: Staphylococcus aureus; test: Antibacterial activity against methicillin-susceptible Staphylococcus aureus 505 by broth macrodilution method; assay type: functional
[19] = tested on: Staphylococcus aureus; test: Antibacterial activity against Tmp-susceptible coagulase-negative Staphylococcus aureus by agar dilution method; assay type: functional; method in brief: as §4
[20] = tested on: Staphylococcus epidermidis; test: Antibacterial activity against methicillin-susceptible coagulase-negative Staphylococcus epidermidis 057 by broth macrodilution method; assay type: functional
[21] = tested on: Staphylococcus epidermidis; test: Antibacterial activity against coagulase-negative Staphylococcus epidermidis 057 after 10 passages in MBH without antibiotic by agar dilution method; assay type: functional; method in brief: as §1
[22] = tested on: Staphylococcus epidermidis; test: Antibacterial activity against coagulase-negative Staphylococcus epidermidis 057 assessed as change in MIC by agar dilution method after serial passages in presence of antibiotic relative to control; assay type: functional; method in brief: as §2
[23] = tested on: Staphylococcus epidermidis; test: Antibacterial activity against coagulase-negative Staphylococcus epidermidis 345 assessed as change in MIC by agar dilution method after serial passages in the absence of antibiotic relative to control; assay type: functional; method in brief: as §1
[24] = tested on: Staphylococcus epidermidis; test: Antibacterial activity against coagulase-negative Staphylococcus epidermidis 225 assessed as change in MIC by agar dilution method after serial passages in presence of antibiotic relative to control; assay type: functional; method in brief: as §2
[25] = tested on: Staphylococcus epidermidis; test: Antibacterial activity against coagulase-negative Staphylococcus epidermidis 057 by agar dilution method; assay type: functional
Method in brief: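 Agar dilution MIC determined on Mueller-Hinton agar following CLSI guidelines. S. aureus ATCC 29213 and Enterococcus faecalis ATCC 29212 were run as quality controls with each set, and test MICs were accepted only when the control MICs fell within acceptable ranges. Test organism was a coagulase-negative S. epidermidis strain.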

[26] = tested on: Staphylococcus epidermidis; test: Antibacterial activity against methicillin-resistant, Linezolid non-susceptible coagulase-negative Staphylococcus epidermidis 345 by agar dilution method; assay type: functional
[27] = tested on: Staphylococcus aureus; test: Antibacterial activity against vancomycin-resistant Staphylococcus aureus VRS1 assessed as change in MIC by agar dilution method after serial passages in the absence of antibiotic relative to control; assay type: functional
Method in brief: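 Clones from the end of drug passage were transferred 10 times in MHB without antibiotic, then retested by agar dilution. MIC change is expressed as log2 dilution steps.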

[28] = tested on: Staphylococcus aureus; test: Antibacterial activity against methicillin-susceptible Staphylococcus aureus by agar dilution method; assay type: functional; method in brief: as §3
[29] = tested on: Staphylococcus aureus; test: Antibacterial activity against Staphylococcus aureus 145 after 10 passages in MHB without antibiotic by agar dilution method; assay type: functional; method in brief: as §1
[30] = tested on: coagulase-negative staphylococci; test: Antibacterial activity against methicillin-susceptible coagulase-negative staphylococci by agar dilution method
[31] = tested on: Staphylococcus aureus; test: Antibacterial activity against Staphylococcus aureus 145
[32] = tested on: Staphylococcus epidermidis; test: Antibacterial activity against coagulase-negative Staphylococcus epidermidis 197 assessed as change in MIC by agar dilution method after serial passages in presence of antibiotic relative to control; assay type: functional; method in brief: as §2
[33] = tested on: Staphylococcus epidermidis; test: Antibacterial activity against coagulase-negative Staphylococcus epidermidis 225 assessed as change in MIC by agar dilution method after serial passages in the absence of antibiotic relative to control; assay type: functional; method in brief: as §1
[34] = tested on: Staphylococcus aureus; test: Antibacterial activity against Staphylococcus aureus 145 assessed as change in MIC by agar dilution method after serial passages in presence of antibiotic relative to control; assay type: functional; method in brief: as §2
[35] = tested on: Staphylococcus aureus; test: Antibacterial activity against methicillin-resistant Staphylococcus aureus ATCC 43300 after 50 passages by agar dilution method; assay type: functional; details: ATCC43300; method in brief: as §2
[36] = tested on: Staphylococcus epidermidis; test: Antibacterial activity against methicillin-susceptible coagulase-negative Staphylococcus epidermidis 051 by broth macrodilution method; assay type: functional

Q: Which results are given for COc1cc(Cc2cnc(N)nc2N)cc(/C=C/C(=O)N2N=Cc3ccccc3C2c2cnc(N(C)C)nc2)c1OC (stereo unspecified)?
A: fold change (FC) [1]: -6; MIC [2]: 0.03 µg/mL (≈ 0.053 µM); MIC [3]: 0.125 µg/mL (≈ 0.221 µM); MIC [4]: 0.125 µg/mL (≈ 0.221 µM); fold change (FC) [5]: 3; MIC [6]: 0.25 µg/mL (≈ 0.442 µM); fold change (FC) [7]: 11; MIC [8]: 0.25 µg/mL (≈ 0.442 µM); MIC [9]: 4 µg/mL (≈ 7.07 µM); MIC [10]: 0.25 µg/mL (≈ 0.442 µM); fold change (FC) [11]: 10; MIC [12]: 0.25 µg/mL (≈ 0.442 µM); fold change (FC) [13]: -1; MIC [14]: 0.03 µg/mL (≈ 0.053 µM); MIC [15]: 0.5 µg/mL (≈ 0.884 µM); MIC [16]: 2 µg/mL (≈ 3.54 µM); MIC50 [17]: 0.03 µg/mL (≈ 0.053 µM); MIC90 [17]: 0.125 µg/mL (≈ 0.221 µM); MIC [18]: 0.125 µg/mL (≈ 0.221 µM); MIC [19]: ≤ 0.008 µg/mL; MIC [20]: 4 µg/mL (≈ 7.07 µM); MIC [21]: 128 µg/mL (≈ 226 µM); fold change (FC) [22]: 5; fold change (FC) [23]: -7; fold change (FC) [24]: 10; MIC [25]: 8 µg/mL (≈ 14.1 µM); MIC [26]: 0.06 µg/mL (≈ 0.106 µM); fold change (FC) [27]: 0; MIC50 [28]: 0.03 µg/mL (≈ 0.053 µM); MIC90 [28]: 0.25 µg/mL (≈ 0.442 µM); MIC [29]: > 128 µg/mL; MIC90 [30]: 0.03 µg/mL (≈ 0.053 µM); MIC [31]: 0.25 µg/mL (≈ 0.442 µM); fold change (FC) [32]: 1; fold change (FC) [33]: -7; fold change (FC) [34]: 10; MIC [35]: 1 µg/mL (≈ 1.77 µM); MIC [36]: 0.125 µg/mL (≈ 0.221 µM)

Q: How did the “fold change (FC)” value [1] turn out when COc1cc(Cc2cnc(N)nc2N)cc(/C=C/C(=O)N2N=Cc3ccccc3C2c2cnc(N3CCOCC3)nc2)c1OC (stereo unspecified) was run?
A: -6

Q: And the MIC [2]?
A: 0.03 µg/mL (≈ 0.0494 µM)

Q: What about the MIC [3] of the same molecule?
A: 1 µg/mL (≈ 1.65 µM)

Q: What about the MIC [4] of the same molecule?
A: 0.25 µg/mL (≈ 0.411 µM)

Q: What about the “fold change (FC)” value [5] of the same molecule?
A: 4

Q: And the MIC [6]?
A: 1 µg/mL (≈ 1.65 µM)

Q: What about the “fold change (FC)” value [7] of the same molecule?
A: 7

Q: What about the MIC [8] of the same molecule?
A: 0.25 µg/mL (≈ 0.411 µM)

Q: What about the MIC [9] of the same molecule?
A: 1 µg/mL (≈ 1.65 µM)

Q: And the MIC [10]?
A: 0.25 µg/mL (≈ 0.411 µM)

Q: What about the “fold change (FC)” value [11] of the same molecule?
A: 8

Q: What about the MIC [12] of the same molecule?
A: 0.25 µg/mL (≈ 0.411 µM)

Q: What about the “fold change (FC)” value [13] of the same molecule?
A: -1

Q: And the MIC [14]?
A: 0.06 µg/mL (≈ 0.0987 µM)

Q: And the MIC [15]?
A: 1 µg/mL (≈ 1.65 µM)

Q: And the MIC [16]?
A: 2 µg/mL (≈ 3.29 µM)

Q: And the MIC50 [17]?
A: 0.03 µg/mL (≈ 0.0494 µM)

Q: And the MIC90 [17]?
A: 0.25 µg/mL (≈ 0.411 µM)

Q: And the MIC [18]?
A: 0.03 µg/mL (≈ 0.0494 µM)

Q: What about the MIC [19] of the same molecule?
A: ≤ 0.008 µg/mL

Q: What about the MIC [20] of the same molecule?
A: 4 µg/mL (≈ 6.58 µM)

Q: What about the MIC [21] of the same molecule?
A: 128 µg/mL (≈ 211 µM)

Q: What about the “fold change (FC)” value [22] of the same molecule?
A: 5

Q: And the “fold change (FC)” value [23]?
A: -1

Q: What about the “fold change (FC)” value [24] of the same molecule?
A: 10

Q: What about the MIC [25] of the same molecule?
A: 8 µg/mL (≈ 13.2 µM)

Q: What about the MIC [26] of the same molecule?
A: 0.06 µg/mL (≈ 0.0987 µM)

Q: What about the “fold change (FC)” value [27] of the same molecule?
A: 0

Q: What about the MIC50 [28] of the same molecule?
A: 0.03 µg/mL (≈ 0.0494 µM)

Q: What about the MIC90 [28] of the same molecule?
A: 0.25 µg/mL (≈ 0.411 µM)

Q: And the MIC [29]?
A: 128 µg/mL (≈ 211 µM)

Q: And the MIC90 [30]?
A: 0.06 µg/mL (≈ 0.0987 µM)

Q: And the MIC [31]?
A: 0.25 µg/mL (≈ 0.411 µM)

Q: What about the “fold change (FC)” value [32] of the same molecule?
A: 4

Q: What about the “fold change (FC)” value [33] of the same molecule?
A: -7

Q: What about the “fold change (FC)” value [34] of the same molecule?
A: 9

Q: What about the MIC [35] of the same molecule?
A: 2 µg/mL (≈ 3.29 µM)

Q: What about the MIC [36] of the same molecule?
A: 0.25 µg/mL (≈ 0.411 µM)
